Each block holds one compound with its values, some of them ahead of it. Activity calls are given as the source filed them. The rule behind the calls is not given here.
What was measured:
Cannabinoid receptor 1 [1] = biological target: T1, Cannabinoid receptor 1 (Homo sapiens, UniProt P21554); experiment: Displacement of [3H]CP55940 from human CB1 receptor expressed in CHOK1 cells after 1 hr by liquid scintillation counting analysis; type: cell-based, CHO-K1
Cannabinoid receptor 2 = Cannabinoid receptor 2 (Homo sapiens, UniProt P34972); experiment: Displacement of [3H]CP55940 from human CB2 receptor expressed in CHOK1 cells after 1 hr by liquid scintillation counting analysis; type: cell-based, CHO-K1
Procedure, shortened: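 Membranes from butyrate-treated (5 mM, 24 h) CHO-K1 cells stably expressing human CB2, incubated with 0.3 nM [3H]CP55940 and increasing ligand concentrations, 60 min, 30 °C, pH 7.4 Tris buffer with 0.1% fatty acid-free BSA and 1% DMSO; nonspecific binding with 10 μM CP55940; filtration, scintillation counting; tested in triplicate.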

Liver microsome = experiment: Clearance in rat liver microsomes at 2 uM by LC-MS/MS analysis; type: ADME
Procedure, shortened: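 Rat liver microsomes at 0.5 mg/mL were incubated with 2 μM compound (final) and an NADPH-regenerating system. Aliquots were taken at 1, 3, 6, 9, 15, 25, 35 and 45 min and quenched in acetonitrile containing internal standard. Depletion was measured by LC-MS/MS. Clmic = −slope × 1000 / protein concentration (mg/mL), not corrected for microsomal protein binding.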

[2] = Ratio of drug level in brain to plasma in rat; type: ADME; conditions: brain and plasma, read-out: BPR
Cannabinoid receptor 1 [3] = biological target: T1, Cannabinoid receptor 1; experiment: Antagonist activity at human CB1 receptor overexpressed in HEK cells assessed as [35S]GTPgamma binding after 1 hr by liquid scintillation counting analysis; type: functional, cell-based, HEK293
[4] = Clearance in rat at 1 mg/kg, iv; type: ADME, organism-based; set-up: dose 1 mg/kg, route intravenous; conditions: in vivo
Hepatocyte = experiment: Intrinsic clearance in rat hepatocytes at 10 uM by LC-MS/MS analysis; type: ADME, cell-based
Rattus norvegicus [5] = experiment: Increase of insulin sensitivity in high fat diet-fed Sprague-Dawley rat assessed as decrease in insulin AUC at 30 mg/kg, po qd administered for 24 days followed by glucose challenge by oral glucose tolerance test; type: functional, organism-based; set-up: dose 30 mg/kg
Rattus norvegicus [6] = experiment: Maximum unbound fraction in rat at 7.9 mg/kg, po; type: ADME, organism-based; set-up: dose 7.9 mg/kg, route oral; conditions: in vivo
[7] = Drug uptake in Sprague-Dawley rat brain at 30 mg/kg, po qd after 10 days by LC-MS/MS analysis; type: ADME, organism-based; set-up: dose 30 mg/kg, route oral; conditions: read-out: Drug uptake
[8] = Cmax in Sprague-Dawley rat plasma at 30 mg/kg, po qd after 10 days by LC-MS/MS analysis; type: ADME, organism-based; set-up: dose 30 mg/kg, route oral
Procedure, shortened: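 Male Sprague-Dawley rats (n = 3 per compound) given 30 mg/kg/day as feed admix for 10 days; jugular vein catheter implanted 4 days before sampling; on day 10 switched to drug-free high fat chow, then serial K3EDTA blood samples over 24 h; plasma drug levels by LC-MS.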

Plasma [9] = experiment: Maximum unbound fraction in rat plasma at 7.9 mg/kg, po; type: ADME, organism-based; set-up: dose 7.9 mg/kg, route oral; conditions: in vivo
[10] = Cmax in rat plasma at 7.9 mg/kg, po; type: ADME, organism-based; set-up: dose 7.9 mg/kg, route oral
[11] = Volume of distribution at steady state in rat at 1 mg/kg, iv; type: ADME, organism-based; set-up: dose 1 mg/kg, route intravenous; conditions: in vivo, read-out: Vdss
Rattus norvegicus [12] = species: Rattus norvegicus; experiment: Reduction in body weight gain in high fat diet-fed Sprague-Dawley rat at […]; type: functional, organism-based
Rattus norvegicus [13] = experiment: Reduction in body fat content in high fat diet-fed Sprague-Dawley rat at 30 mg/kg, po qd after 24 days; type: functional, organism-based; set-up: dose 30 mg/kg
Procedure, shortened: (§1)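 Diet-induced obese Sprague-Dawley rats (high responders), single-housed, groups of n = 9 matched for body weight and MRS body fat; drug given as food admix for 24 days alongside pair-fed groups; body weight and food intake measured daily; body fat by MRS; plasma leptin by ELISA; mean ± SEM, ANOVA with Dunnett's test versus vehicle.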

[14] = Oral bioavailability in rat at 7.9 mg/kg; type: ADME, organism-based; conditions: in vivo
[15] = Ratio of drug level in Sprague-Dawley rat brain to plasma at 30 mg/kg, po qd after 10 days by LC-MS/MS analysis; type: ADME, organism-based; set-up: dose 30 mg/kg, route oral; conditions: brain and plasma, read-out: BPR
[16] = Plasma protein binding in rat; type: ADME, cell-free; conditions: read-out: PPB (converted)
Rattus norvegicus [17] = experiment: Reduction of leptin level in high fat diet-fed Sprague-Dawley rat plasma at 30 mg/kg, po qd after 24 days by ELISA; type: functional, organism-based; set-up: dose 30 mg/kg; procedure, shortened: as §1
[18] = Tmax in rat plasma at 7.9 mg/kg, po; type: ADME, organism-based; set-up: dose 7.9 mg/kg, route oral
Rattus norvegicus [19] = experiment: Maximum unbound fraction in rat at 10 mg/kg, po; type: ADME, organism-based; set-up: dose 10 mg/kg, route oral; conditions: in vivo
Procedure, shortened: (§2)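 Single-dose oral PK in rats at 10 mg/kg, measuring peak plasma concentration. The maximum unbound level was given alongside rat plasma protein binding (%).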

[20] = Clearance in iv dosed rat; type: ADME, organism-based; conditions: in vivo
[21] = Tmax in po dosed rat plasma; type: ADME, organism-based
Procedure, shortened: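 Single-dose rat PK study: compound given orally at 7.9 or 9 mg/kg, depending on compound. Plasma exposure followed over time, and Tmax (h) taken from the plasma concentration–time profile.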

Rattus norvegicus [22] = experiment: Increase of insulin sensitivity in high fat diet-fed Sprague-Dawley rat assessed as decrease in insulin AUC at 10 mg/kg, po qd administered for 24 days followed by glucose challenge by oral glucose tolerance test; type: functional, organism-based; set-up: dose 10 mg/kg
[23] = Tmax in rat plasma at 10 mg/kg, po; type: ADME, organism-based; set-up: dose 10 mg/kg, route oral
Procedure, shortened: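 Single oral dose of 10 mg/kg in rats. Plasma concentrations followed over time, and time to peak plasma level (h) read from the profile.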

[24] = Cmax in rat plasma at 10 mg/kg, po; type: ADME, organism-based; set-up: dose 10 mg/kg, route oral; procedure, shortened: as §2
Plasma [25] = experiment: Maximum unbound fraction in rat plasma at 10 mg/kg, po; type: ADME, organism-based; set-up: dose 10 mg/kg, route oral; conditions: in vivo; procedure, shortened: as §2
[26] = Volume of distribution at steady state in iv dosed rat; type: ADME, organism-based; conditions: in vivo, read-out: Vdss
[27] = Oral bioavailability in rat; type: ADME, organism-based; conditions: in vivo
Procedure, shortened: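 Bioavailability from rat single-dose PK, comparing oral dosing (10, 7.9 or 9 mg/kg, depending on compound) with intravenous dosing.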

Cannabinoid receptor 2, sequence (P34972 whole entry): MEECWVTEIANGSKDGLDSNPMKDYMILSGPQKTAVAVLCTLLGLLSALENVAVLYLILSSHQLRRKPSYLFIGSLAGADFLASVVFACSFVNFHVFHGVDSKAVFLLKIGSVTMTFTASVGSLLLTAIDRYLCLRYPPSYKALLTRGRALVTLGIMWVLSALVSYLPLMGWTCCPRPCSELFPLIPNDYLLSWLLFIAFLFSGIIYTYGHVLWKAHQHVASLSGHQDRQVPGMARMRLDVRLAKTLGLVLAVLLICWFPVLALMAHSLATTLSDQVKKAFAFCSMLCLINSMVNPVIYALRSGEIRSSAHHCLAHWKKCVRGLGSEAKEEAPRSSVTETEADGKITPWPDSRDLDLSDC
T1 sequence (P21554 whole entry): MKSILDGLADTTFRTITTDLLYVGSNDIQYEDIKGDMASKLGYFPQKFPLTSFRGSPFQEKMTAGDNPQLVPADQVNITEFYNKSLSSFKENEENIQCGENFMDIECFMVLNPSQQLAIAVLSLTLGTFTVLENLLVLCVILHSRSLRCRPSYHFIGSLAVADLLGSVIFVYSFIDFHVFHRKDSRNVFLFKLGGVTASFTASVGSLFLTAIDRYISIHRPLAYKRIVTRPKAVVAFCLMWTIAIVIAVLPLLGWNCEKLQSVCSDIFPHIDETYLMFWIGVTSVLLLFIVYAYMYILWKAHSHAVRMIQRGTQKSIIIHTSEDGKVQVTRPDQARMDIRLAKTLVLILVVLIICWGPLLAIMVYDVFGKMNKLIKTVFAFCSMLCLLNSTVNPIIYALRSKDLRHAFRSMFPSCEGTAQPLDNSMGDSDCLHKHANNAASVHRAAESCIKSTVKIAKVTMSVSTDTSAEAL

Compound: O=C(N[C@@H]1CCCC[C@H]1O)c1cnc(OCC2CC2)c(-c2ccc(F)cc2)c1
Ki (Cannabinoid receptor 1 [1]): 42.8 nM
Ki (Cannabinoid receptor 2): > 10 µM
CLH (Liver microsome): 37 µL/min/mg

Compound: O=C(N[C@@H]1CCCC[C@H]1O)c1cnc(OCC2CC2)c(-c2ccc(Cl)cc2)c1
Kp [2]: 0.7
EC50 (Cannabinoid receptor 1 [3]): 3.9 nM
clearance [4]: 7.4 mL/min/kg
Ki (Cannabinoid receptor 2): > 7 µM
CLH (Hepatocyte): 3.3 µL/min
CLH (Liver microsome): 64 µL/min/mg
Activity (Rattus norvegicus [5]): Active
fCmax (Rattus norvegicus [6]): < 28 nM
concentration at 240 h [7]: 1400 ng/g
Cmax [8]: 1020 ng/mL
Cp(f)max (Plasma [9]): < 11 ng/mL
Cmax [10]: 729 ng/mL
Vd [11]: 1.8 L/kg
Activity (Rattus norvegicus [12]): Active
Activity (Rattus norvegicus [13]): Active
bioavailability [14]: 23%
Kp at 240 h [15]: 1.3
fraction unbound [16]: < 0.016
Activity (Rattus norvegicus [17]): Active
Tmax [18]: 1.9 h

Compound: Cc1c(C(=O)NN2CCCCC2)nn(-c2ccc(Cl)cc2Cl)c1-c1ccc(Cl)cc1 [RIMONABANT]
Kp [2]: 3
fCmax (Rattus norvegicus [19]): 1.8 nM
clearance [20]: 17 mL/min/kg
Tmax [21]: 1 h
Activity (Rattus norvegicus [22]): Active
Tmax [23]: 1.5 h
Cmax [24]: 244 ng/mL
Cp(f)max (Plasma [25]): 0.83 ng/mL
Vd [26]: 11.5 L/kg
fraction unbound [16]: 0.003
bioavailability [27]: 12%

Compound: O=C(N[C@@H]1CCCC[C@H]1O)c1cnc(OCC2CC2)c(-c2cc(C(F)(F)F)ccc2Cl)c1
Ki (Cannabinoid receptor 1 [1]): 67.7 nM
Ki (Cannabinoid receptor 2): 2.08 µM
CLH (Liver microsome): 59 µL/min/mg

Compound: O=C(N[C@@H]1CCCC[C@H]1O)c1cnc(OCc2ccccc2)c(-c2ccc(Cl)cc2)c1
Ki (Cannabinoid receptor 1 [1]): 40.2 nM
Ki (Cannabinoid receptor 2): > 10 µM
CLH (Liver microsome): 20 µL/min/mg

Further lines, results first:

Ki (Cannabinoid receptor 1 [1]): 51.6 nM
Ki (Cannabinoid receptor 2): > 10 µM
CLH (Liver microsome): 12 µL/min/mg
Compound: O=C(N[C@@H]1CCCC[C@H]1O)c1cnc(OCc2ncccn2)c(-c2ccc(Cl)cc2)c1

Ki (Cannabinoid receptor 1 [1]): 139 nM
Ki (Cannabinoid receptor 2): > 10 µM
CLH (Liver microsome): 44 µL/min/mg
Compound: O=C(N[C@@H]1CCCC[C@H]1O)c1cnc(OCc2ccccn2)c(-c2ccc(Cl)cc2)c1

Ki (Cannabinoid receptor 1 [1]): 51.1 nM
Ki (Cannabinoid receptor 2): > 10 µM
CLH (Liver microsome): 1730 µL/min/mg
Compound: CN(CC1CC1)c1ncc(C(=O)N[C@@H]2CCCC[C@H]2O)cc1-c1ccc(Cl)cc1
